Key:
[1] = system: Bcl6-independent DLBCL cell lines; assay: Growth inhibition determination; format: cell-based, human; settings: read-out: GI50 (concentration that inhibited the growth of the cell lines by 50% compared to control); 48 h; group of four Bcl6-independent DLBCL cell lines
[2] = system: Farage, OCI-Ly7 and SU-DHL4 DLBCL xenografts; assay: Mice xenotransplant study, pooled; format: in vivo, SCID mice; settings: 75 mg per kg per day
Procedure, shortened: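 Male SCID mice, 6–8 weeks old, injected s.c. in the left flank with 10^7 low-passage DLBCL cells. At palpable size (about 75–100 mm3, 24–33 days), pairs were randomized to vehicle or 75 mg/kg/day test compound i.p. (reconstituted in sterile water) for 10 days, n = 5 per arm per line. Caliper volume was measured every other day as (smallest diameter² × largest)/2. Mice were euthanized when ≥2 of 10 tumors reached 20 mm. Tumors were weighed and TUNEL-scored as apoptotic/total cells. Survival ran from treatment start to death or tenfold volume rise, by Kaplan-Meier with Cox's F test.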

BCL6 mRNA = assay: mRNA decay determination; format: cell-based, human; settings: OCI-Ly7; versus vehicle-treated cells
Procedure, shortened: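 OCI-Ly7 cells pretreated 2 h with 0.5 μM test compound or control, then actinomycin D added for a time course. BCL6 mRNA quantified by QPCR against a standard curve, normalized to untreated cells; three independent experiments averaged to derive half-life.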

SU-DHL6 xenograft = assay: Mice xenotransplant study, SU-DHL6; format: in vivo, SCID mice; settings: 75 mg per kg per day; 20 days
Procedure, shortened: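 Additional cohort of SCID mice with s.c. OCI-Ly7 or SU-DHL6 xenografts held until mean tumor volume reached 500 mm3, then given test compound i.p. for 20 days; tumor volume followed by caliper every other day.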

Bcl6 [3] = assay: Bcl6 immunoblot in DLBCL cells; format: cell-based, human
Procedure, shortened: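 Farage, OCI-Ly7 and SU-DHL4 cells exposed 24 h to 0.1, 0.25, 0.5 or 1 μM test compound; OCI-Ly7 also given 0.5 μM for 4, 6, 12, 18, 24 and 48 h. Compound added from concentrated stock to 10% serum medium. Lysates immunoblotted for Bcl6 with N-terminal (N3) and C-terminal (C19) antibodies, actin as loading control.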

Mice toxicity studies = format: in vivo, Balb/c mice; settings: 50 or 75 mg per kg per day; 10 days
[4] = system: Bcl6-dependent DLBCL cell lines; assay: Growth inhibition determination; format: cell-based, human; settings: read-out: GI50 (concentration that inhibited the growth of the cell lines by 50% compared to control); 48 h; group of seven Bcl6-dependent DLBCL cell lines
Procedure, shortened: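 Cells seeded so untreated controls stayed in exponential growth through the 48 h exposure, then treated with 0.1–10 μM test compound or water vehicle in 10% serum medium. Viability read by resazurin reduction fluorescence (560Ex/590Em), with viable cells calculated from a standard curve and 6 replicates per condition, and verified by sulforhodamine B or ATP luminescence. Values normalized to controls. Experiments in triplicate. GI50 taken from dose-effect curves and reported as mean with 95% CI.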

[5] = system: primary human DLBCL cells; assay: Primary cells treatment, viability; format: cell-based; settings: 2.5 μM; 48 h; versus vehicle-treated controls
Procedure, shortened: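 Lymph node biopsies disrupted physically and separated by density gradient; cells kept in 80% RPMI/20% human serum with antibiotics, L-glutamine and HEPES. Exposed in triplicate to 2.5 μM test compound or water for 48 h. Viability read by ATP luminescence and dye exclusion, expressed as percent of vehicle control.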

Bcl6 [6] = assay: Protein decay determination; format: cell-based, human; settings: OCI-Ly7; 0.5 µM PU-H71 after Cycloheximide 5 μM
Procedure, shortened: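 OCI-Ly7 cells, control or test-compound treated, incubated with 5 μM cycloheximide over a time course. Bcl6 and actin immunoblotted at each point; Bcl6/actin ratio quantified by densitometry with untreated cells set at 100% and plotted against time.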

OCI-Ly7 xenografts = assay: Mice xenotransplant study, OCI-Ly7; format: in vivo, SCID mice; settings: 75 mg per kg per day; 20 days
[7] = Toxicity in xenografted mice; format: in vivo, SCID mice; settings: 75 mg per kg per day, 10 days
Procedure, shortened: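 Xenografted SCID mice dosed i.p. at 75 mg/kg/day were weighed every other day. At euthanasia, blood was collected and tumors and other tissues were harvested, weighed and examined microscopically by pathologists.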

Pharmacokinetic = format: in vivo; settings: Farage xenograft mice, 75 mg per kg i.p.
Procedure, shortened: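 Mice bearing 1 cm3 Farage xenografts received a single 75 mg/kg i.p. dose of test compound; killed at 6, 12 and 24 h alongside controls. Serum, tumor and normal tissues assayed for compound concentration by HPLC-MS.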

Toledo xenografts = assay: Mice xenotransplant study, Toledo; format: in vivo, SCID mice; settings: Bcl6-independent; similar dose (75 mg per kg per day)

**Q.** Which results are given for `CC(C)NCCCn1c(Sc2cc3c(cc2I)OCO3)nc2c(N)ncnc21` [PU-H71]?
**A.** GI50 [1]: 71 µM; DLBCL size and weight compared to control ([2]; 10 days): potently reduced; survival (tumor growth to critical mass as surrogate) v controls ([2]; n = 15, Cox's F test P < 0.0001): significantly prolonged; increase in Bcl6 mRNA decay rate (BCL6 mRNA): 32%; tumor volume (SU-DHL6 xenograft): ≤ 100 mm^3; Bcl6 protein abundance (Bcl6 [3]; 24 h, 0.1-1 μM, Farage, OCI-Ly7 and SU-DHL4): dose-dependent reduction; Bcl6 protein (immunoblot, antibodies N3 and C19) (Bcl6 [3]; OCI-Ly7, 0.5 μM, after 18 h): barely detectable; hematologic, renal or hepatic toxicity (blood counts, chemistry, liver function, thyroid hormone) (Mice toxicity studies): no evidence of hematologic, renal or hepatic toxicity; macroscopic or microscopic toxicity (Mice toxicity studies): no evidence of macroscopic or microscopic toxicity; GI50 [4]: 1.39 µM; cases among 21 DLBCLs with greater than 25% loss of viability [5]: 19; time for relative Bcl6 protein abundance to decrease from 100% to 50% (Bcl6 [6]): 5 h; tumor volume in steady phase (OCI-Ly7 xenografts): ~500 mm^3; toxicity from behavioral, macroscopic or microscopic standpoints [7]: no evidence of toxicity; PU-H71 concentration in tumor (Pharmacokinetic; 6 h): 42.1 µg/g; PU-H71 concentration in tumor (Pharmacokinetic; 12 h): 27.6 µg/g; PU-H71 concentration in tumor (Pharmacokinetic; 24 h): 12 µg/g; PU-H71 in serum (Pharmacokinetic; after the 6 h timepoint): undetectable; effect on xenograft growth (Toledo xenografts): no effect
